Reference: ChEMBL document CHEMBL1129356, “Novel 3,7-diheterabicyclo[3.3.1]nonanes that possess predominant class III antiarrhythmic activity in 1-4 day post infarction dog models: X-ray diffraction analysis of 3-[4-(1H-imidazol-1-yl)benzoyl]-7-isopropyl-3,7-diazabicyclo[3.3.1]nona ne dihydroperchlorate” (1996)
Calls of active or inactive are those of the source.

Legend:
[1] = system: Canis familiaris; assay: Antiarrhythmic property Heart rate (drug free) is compared to Lidocaine using doses (3 and 6 mg/kg).; type: functional, Canis lupus familiaris
Procedure, shortened: (§1)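 Mongrel dogs (~12–25 kg), 1–4 days after coronary occlusion leaving a surviving epicardial rim, anesthetized with sodium pentobarbital (~30 mg/kg). 12-lead ECG monitored throughout. Agent given iv at 3 and 6 mg/kg. Parameters recorded before (drug free) and after dosing. Programmed electrical stimulation tested SVT inducibility (≥250 beats/min, ≥30 s) at baseline, ~2–5 min after each dose, and at 30 min.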

[2] = system: Canis familiaris; assay: Antiarrhythmic property A-V nodal conduction time(drug free) is compared to lidocaine(2) using doses(3 and 6 mg/kg); No effect; type: functional, organism-based; parameters: dose 6 mg/kg; settings: Canis lupus familiaris; Heart; procedure, shortened: as §1
[3] = system: Canis familiaris; assay: Antiarrhythmic property Mean blood pressure (drug free) is compared to Lidocaine using doses(3 and 6 mg/kg).; type: functional, Canis lupus familiaris; procedure, shortened: as §1
[4] = system: Canis familiaris; assay: Antiarrhythmic property A-V nodal conduction time(post drug) is compared to lidocaine(2) using dose (3 and 6 mg/kg); No effect; type: functional, organism-based; parameters: dose 6 mg/kg; settings: Canis lupus familiaris; Heart; procedure, shortened: as §1
[5] = system: Canis familiaris; assay: Antiarrhythmic property Heart rate (post drug) is compared to Lidocaine using doses(3 and 6 mg/kg). system.; type: functional, Canis lupus familiaris; procedure, shortened: as §1
[6] = system: Canis familiaris; assay: Antiarrhythmic property His-Purkinje conduction time(post drug) is compared to lidocaine(2) using dose(3 and 6 mg/kg); No effect; type: functional, organism-based; parameters: dose 6 mg/kg; settings: Canis lupus familiaris; His-Purkinje system
Procedure, shortened: (§2)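 Mongrel dogs (about 12–25 kg), 1–4 days after coronary occlusion infarction, under sodium pentobarbital (~30 mg/kg) with 12-lead ECG monitoring. Agents and lidocaine were given iv at 3 and 6 mg/kg. Programmed ventricular stimulation was applied at baseline, about 2–5 min after each dose, and at 30 min. SVT was defined as ≥250 beats/min lasting ≥30 s. Pre means drug-free; post means after dosing.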

[7] = system: Canis familiaris; assay: (§3) Antiarrhythmic property Nonsustained ventricular tachycardia is compared to lidocaine(2) using dose of (3 and 6 mg/kg); type: functional, Canis lupus familiaris, Heart; procedure, shortened: as §1
[8] = system: Canis familiaris; assay: Antiarrhythmic property compared to lidocaine(2) using doses(3 and 6 mg/kg). Time required for the ventricular myocardium to undergo depolarization and repolarization ((post drug); No effect; type: functional, organism-based; parameters: dose 6 mg/kg; settings: Canis lupus familiaris; procedure, shortened: as §2
[9] = system: Canis familiaris; assay: Antiarrhythmic property Mean blood pressure(post drug) is compared to Lidocaine using doses(3 and 6 mg/kg); type: functional, Canis lupus familiaris; procedure, shortened: as §1
[10] = system: Canis familiaris; assay: Antiarrhythmic property His-Purkinje conduction time(drug free) is compared to lidocaine(2) using doses(3 and 6 mg/kg); No effect; type: functional, organism-based; parameters: dose 6 mg/kg; settings: Canis lupus familiaris; His-Purkinje system; procedure, shortened: as §2
[11] = system: Canis familiaris; assay: Antiarrhythmic property compared to lidocaine(2) using doses(3 and 6 mg/kg). Time required for the ventricular myocardium to undergo depolarization and repolarization (drug free); No effect; type: functional, organism-based; parameters: dose 6 mg/kg; settings: Canis lupus familiaris; procedure, shortened: as §2
[12] = system: Canis familiaris; assay: Antiarrhythmic property ventricular effective refractory period(drug free) is compared to lidocaine(2) using doses(3 and 6 mg/kg); No effect; type: functional, organism-based; parameters: dose 6 mg/kg; settings: Canis lupus familiaris; Heart; procedure, shortened: as §1
[13] = system: Canis familiaris; assay: Antiarrhythmic property ventricular effective refractory period(post drug) is compared to lidocaine(2) using doses(3 and 6 mg/kg); No effect; type: functional, organism-based; parameters: dose 6 mg/kg; settings: Canis lupus familiaris; Heart; procedure, shortened: as §1
[14] = system: Canis familiaris; assay: Antiarrhythmic property His-Purkinje conduction time(drug free) is compared to lidocaine(2) using doses(3 and 6 mg/kg) measures; type: functional, Canis lupus familiaris, His-Purkinje system; procedure, shortened: as §1
[15] = system: Canis familiaris; assay: Antiarrhythmic property His-Purkinje conduction time(post drug) is compared to lidocaine(2) using doses(3 and 6 mg/kg) measures; type: functional, Canis lupus familiaris, His-Purkinje system; procedure, shortened: as §1
[16] = system: Canis familiaris; assay: Tested for antiarrhythmic property by measuring ability to decrease Mean blood pressure (post drug) is compared to Lidocaine using doses(3 and 6 mg/kg); type: functional, Canis lupus familiaris; procedure, shortened: as §2
[17] = system: Canis familiaris; assay: Antiarrhythmic property His-Purkinje conduction time(post drug) is compared to lidocaine(2) using doses(3 and 6 mg/kg); No effect; type: functional, organism-based; parameters: dose 6 mg/kg; settings: Canis lupus familiaris; His-Purkinje system; procedure, shortened: as §2
[18] = system: Canis familiaris; assay: Tested for antiarrhythmic property by measuring ability to decrease heart rate (drug free) is compared to Lidocaine using doses (3 and 6 mg/kg).; type: functional, Canis lupus familiaris; procedure, shortened: as §2
[19] = system: Canis familiaris; assay: Tested for antiarrhythmic property by measuring ability to decrease Mean blood pressure (drug free) is compared to Lidocaine using doses(3 and 6 mg/kg).; type: functional, Canis lupus familiaris; procedure, shortened: as §2
[20] = system: Canis familiaris; assay: Antiarrhythmic properties are compared to lidocaine(2) using doses(3 and 6 mg/kg). Time required for the ventricular myocardium to undergo depolarization and repolarization ((post drug); No effect; type: functional, organism-based; parameters: dose 6 mg/kg; settings: Canis lupus familiaris; procedure, shortened: as §2
[21] = system: Canis familiaris; assay: Tested for antiarrhythmic property by measuring ability to decrease heart rate(post drug) is compared to Lidocaine using doses(3 and 6 mg/kg).; type: functional, Canis lupus familiaris; procedure, shortened: as §2
[22] = system: Canis familiaris; assay: Antiarrhythmic properties are compared to lidocaine(2) using doses(3 and 6 mg/kg). Time required for the ventricular myocardium to undergo depolarization and repolarization (drug free); No effect; type: functional, organism-based; parameters: dose 6 mg/kg; settings: Canis lupus familiaris; procedure, shortened: as §2
[23] = system: Canis familiaris; assay: Antiarrhythmic property A-V nodal conduction time(drug free) is compared to lidocaine(2) using doses(3 and 6 mg/kg); type: functional, Canis lupus familiaris, Heart; procedure, shortened: as §2
[24] = system: Canis familiaris; assay: Antiarrhythmic properties are compared to lidocaine(2) using doses(3 and 6 mg/kg) measures His-Purkinje conduction time(drug free); No effect; type: functional, organism-based; parameters: dose 6 mg/kg; settings: Canis lupus familiaris; His-Purkinje system; procedure, shortened: as §2
[25] = system: Canis familiaris; assay: Antiarrhythmic property ventricular effective refractory period(drug free) is compared to lidocaine(2) using doses(3 and 6 mg/kg); type: functional, Canis lupus familiaris, Heart; procedure, shortened: as §2
[26] = system: Canis familiaris; assay: Antiarrhythmic property A-V nodal conduction time(post drug) is compared to lidocaine(2) using dose (3 and 6 mg/kg); type: functional, Canis lupus familiaris, Heart; procedure, shortened: as §2
[27] = system: Canis familiaris; assay: as §3; type: functional, Canis lupus familiaris, Heart; procedure, shortened: as §2; remark: listed apart in the source

c1ccc(CN2CC3CN(CC4CC4)CC(C2)C32SCCS2)cc1
HR [1]: 148 beats min-1 | AH interval [2]: inactive | MBP [3]: 105 mmHg | AH interval [4]: inactive | HR [5]: 148 beats min-1 | HV interval [6]: inactive | NSVT [7]: 3 mg/kg | QT [8]: inactive | MBP [9]: 105 mmHg | HV interval [10]: inactive | QT [11]: inactive | VERP [12]: inactive | VERP [13]: inactive

Cl.c1ccc(CN2CC3CSCC(C3)C2)cc1
HR [1]: 162 beats min-1 | HV interval [14]: 30 ms | MBP [3]: 99 mmHg | HR [5]: 165 beats min-1 | NSVT [7]: 3 mg/kg | HV interval [15]: 35 ms | MBP [9]: 105 mmHg

O=C(c1ccccc1)N1CC2CC(CN(CC3CC3)C2)C1
MBP [16]: 83 mmHg | HV interval [17]: inactive | HR [18]: 120 beats min-1 | MBP [19]: 92 mmHg | QT interval [20]: inactive | HR [21]: 111 beats min-1 | QT interval [22]: inactive | AH interval [23]: 65 ms | HV interval [24]: inactive | VERP [25]: 170 ms | AH interval [26]: 70 ms | VERP [27]: 190 ms
